Data taken from PubChem BioAssay.
Calls of active or inactive are those of the source. Cut-off read from the data, not from the text of the source, unless noted: active = inhibition above about 30%; inactive = the rest.

How the values were obtained:
[1] = reducers of endogenous Her2 protein level, primary screen, SKBR3 breast tumor cells, AlphaScreen, ATP viability (AID 461;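 active = Her2 level under about 52% in both replicate screens, with viability over 70% of control, limit read from the data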;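 for Her2 level: lower value means less Her2 protein in the cells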;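 for viability: percent of carrier control wells set as 100% viability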); conditions: 18-24 h, measured here: SKBR3 viability, ATP luminescence, at 10 µM
[2] = target: Receptor tyrosine-protein kinase erbB-2 (Homo sapiens) (UniProt P04626); experiment: as above; conditions: 18-24 h, at 10 µM, stronger effect = lower value
[3] = SK-BR-3 cell growth inhibitors, pilot screen, 24 h, human (AID 572;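 active = viability at or below 10% of carrier control in both of two separate runs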;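 note: compound exposure lasted between 18 and 24 h rather than exactly 24 h; 100% = carrier-treated control wells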); conditions: SK-BR-3 viability, CellTiter-Glo luminescence, at 10 µM, stronger effect = lower value
[4] = HUVEC growth inhibition – cell-based, human, primary screen (AID 575;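 active = viability at or below 30% in both replicate assays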;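 note: 100% = median of untreated cell wells with 0.1% DMSO on each plate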); conditions: HUVEC proliferation, CellTiter-Glo luminescence, 72 h; at 10 µM; stronger effect = lower value
Procedure, shortened: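 Timing: 72 h treatment at 37 °C; material: HUVEC primary cells; technique: CellTiter-Glo luminescence measuring cellular ATP; controls: vehicle and MePR control wells; measure: percent of median DMSO-control luminescence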

[5] = growth inhibitors of H69AR lung tumor, primary screen, human, duplicate replicates (AID 580;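 active = viability at or under a set limit in both replicates, limit being median viability minus 3 SD, cut at about 48% in these data, passing the limit was not always enough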;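 note: 100% = mean luminescence of untreated wells and 0% = no signal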); conditions: H69AR lung tumor cells viability, ATP luminescence, 72 h; at 10 µM; stronger effect = lower value
[6] = reversal of MRP1-mediated doxorubicin resistance, pilot screen, H69AR cells, doxorubicin co-treatment (AID 601;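 active = viability loss from added drug above about 55%, and viability with drug at most 40%, in both replicates, limit read from the data, passing the limit was not always enough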); conditions: CellTiter-Glo, 72 h, at 10 µM; for differential viability (reversal): stronger effect = higher value
[7] = 384-well plate pilot, post-Golgi transport modulator project, inhibition of yeast transport mutant growth (AID 636; in the data active = inhibition above about 31%); conditions: absorbance 615 nm, about 18 h, stronger effect = higher value
[8] = growth suppression of yeast trafficking mutant, preliminary HTS, modulators of trafficking downstream of Golgi apparatus project, 1536-format plate, OD 615 nm (AID 637); conditions: yeast transport mutant growth, absorbance 615 nm, 18 h; stronger effect = higher value
[9] = H69AR cells + 2 uM doxorubicin, measured here: viability with 2 uM doxorubicin, stronger effect = lower value
[10] = H69AR cells, compound alone cytotoxicity

Sequence of Receptor tyrosine-protein kinase erbB-2 (Homo sapiens) (P04626 whole entry, looked up): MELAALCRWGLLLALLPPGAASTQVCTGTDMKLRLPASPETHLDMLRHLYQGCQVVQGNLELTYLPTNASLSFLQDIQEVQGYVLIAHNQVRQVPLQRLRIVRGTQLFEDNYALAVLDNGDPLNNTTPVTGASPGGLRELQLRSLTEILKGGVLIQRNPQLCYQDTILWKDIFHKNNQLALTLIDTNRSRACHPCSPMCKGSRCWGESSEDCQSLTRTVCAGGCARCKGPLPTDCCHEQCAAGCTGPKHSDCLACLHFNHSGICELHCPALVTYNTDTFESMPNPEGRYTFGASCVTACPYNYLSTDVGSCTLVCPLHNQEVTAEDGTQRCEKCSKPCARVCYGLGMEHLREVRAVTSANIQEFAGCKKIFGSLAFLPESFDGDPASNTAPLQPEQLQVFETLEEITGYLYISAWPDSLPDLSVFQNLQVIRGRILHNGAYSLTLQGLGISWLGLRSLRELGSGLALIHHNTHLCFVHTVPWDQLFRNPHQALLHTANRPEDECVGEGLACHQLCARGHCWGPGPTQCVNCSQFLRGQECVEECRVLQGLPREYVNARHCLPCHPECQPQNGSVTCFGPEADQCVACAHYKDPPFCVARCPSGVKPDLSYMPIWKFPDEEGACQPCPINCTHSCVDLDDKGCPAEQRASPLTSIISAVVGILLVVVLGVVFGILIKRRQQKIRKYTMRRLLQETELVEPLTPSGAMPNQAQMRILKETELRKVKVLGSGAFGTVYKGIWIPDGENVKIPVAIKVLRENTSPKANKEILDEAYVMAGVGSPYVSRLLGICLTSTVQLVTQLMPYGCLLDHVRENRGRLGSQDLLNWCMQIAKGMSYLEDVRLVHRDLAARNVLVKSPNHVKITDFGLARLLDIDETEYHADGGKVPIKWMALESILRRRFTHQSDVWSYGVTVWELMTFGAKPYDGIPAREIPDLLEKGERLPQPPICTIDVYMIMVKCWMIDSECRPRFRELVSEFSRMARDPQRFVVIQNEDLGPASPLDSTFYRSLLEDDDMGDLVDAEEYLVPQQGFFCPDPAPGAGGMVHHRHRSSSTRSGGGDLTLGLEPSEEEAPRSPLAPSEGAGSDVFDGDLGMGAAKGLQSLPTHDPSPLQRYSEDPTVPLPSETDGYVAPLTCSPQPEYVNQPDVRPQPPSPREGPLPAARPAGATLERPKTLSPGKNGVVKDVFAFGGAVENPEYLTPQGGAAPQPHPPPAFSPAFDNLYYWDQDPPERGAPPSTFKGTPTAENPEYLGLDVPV

| Compound | viability [1] [%] | Her2 level [2] | viability [3] | viability [4] | viability [5] | differential viability (reversal) ([6]; H69AR cells + 2 uM doxorubicin) | viability [6, 9] [%] | viability [6, 10] [%] | inhibition [7] | inhibition [8] |
| --- | --- | --- | --- | --- | --- | --- | --- | --- | --- | --- |
| Cc1nc2c(C(=O)O)cnn2c(C)c1Cc1ccccc1F | 97.5 | 141% (inactive) | 97.5% (inactive) | 70.6% (inactive) | 87.4% (inactive) | 2.52% (inactive) | 84.8 | 87.4 | 1.84% (inactive) | -8.33% (inactive) |
| COc1ccc2nc(NC(=O)CSc3nnc(-c4ccoc4C)n3C)sc2c1 | 112 | 106% (inactive) | 112% (inactive) | 80.2% (inactive) | 84.8% (inactive) | 9.45% (inactive) | 75.4 | 84.8 | -6.13% (inactive) | -3.87% (inactive) |
| CC1C(c2ccccc2)N(C)CCC12NC(=O)NC2=O (stereo not given) | 89 | 95.5% (inactive) | 89% (inactive) | 96.9% (inactive) | 98.2% (inactive) | 13% (inactive) | 85.2 | 98.2 | -5.33% (inactive) | -9.02% (inactive) |
| CCOC(=O)c1[nH]c2ccc(C)cc2c1N=C(C)N(C)C | 100 | 89% (inactive) | 100% (inactive) | 96.5% (inactive) | 97.7% (inactive) | 6.32% (inactive) | 91.4 | 97.7 | -0.66% (inactive) | -5.32% (inactive) |
| CCOc1ccc(C(=O)N(Cc2ccc(N(C)C)cc2)C2CCS(=O)(=O)C2)cc1 (stereo not given) | 114 | 121% (inactive) | 114% (inactive) | 101% (inactive) | 88.1% (inactive) | -16.6% (inactive) | 105 | 88.1 | -1.18% (inactive) | 2.79% (inactive) |
| CCn1cc(C2=NOC(C(=O)Nc3cc(C)nn3-c3ccccc3)C2)c(C)n1 (stereo not given) | 89.5 | 88.5% (inactive) | 89.5% (inactive) | 101% (inactive) | 101% (inactive) | 8.29% (inactive) | 93 | 101 | -1.18% (inactive) | -8.25% (inactive) |
| Cn1c(CCCNC(=O)c2ccccc2)nc2ccccc21 | 112 | 83% (inactive) | 112% (inactive) | 103% (inactive) | 100% (inactive) | 18.6% (inactive) | 81.7 | 100 | -8.65% (inactive) | -1.83% (inactive) |
| CCN(CC)S(=O)(=O)c1cccc2c(N(C)C)cccc12 | 99.5 | 112% (inactive) | 99.5% (inactive) | 107% (inactive) | 93.3% (inactive) | 4.14% (inactive) | 89.2 | 93.3 | -4.93% (inactive) | -4.52% (inactive) |
| COc1ccc(C(=O)N(CCN2CCOCC2)CC(=O)NC2CCCC2)cc1OC | 83.5 | 106% (inactive) | 83.5% (inactive) | 111% (inactive) | 91.6% (inactive) | -0.805% (inactive) | 92.4 | 91.6 | -0.8% (inactive) | 8.36% (inactive) |
| COc1ccc(Cn2nnnc2C(c2cccs2)N2CCOCC2)cc1 (stereo not given) | 105 | 123% (inactive) | 105% (inactive) | 90.9% (inactive) | 109% (inactive) | -1.24% (inactive) | 111 | 109 | 3.16% (inactive) | 5.33% (inactive) |
| CC(=O)NC(=O)NC1CSCC1OC(C)=O (stereo not given) | 112 | 89% (inactive) | 112% (inactive) | 106% (inactive) | 92.8% (inactive) | 5.96% (inactive) | 86.9 | 92.8 | -6.53% (inactive) | 0.48% (inactive) |
| Cn1c(=O)cc(OCC(=O)NCCCN2CCN(c3cccc(Cl)c3)CC2)c2ccccc21 | 85.5 | 74.5% (inactive) | 85.5% (inactive) | 48.7% (inactive) | 63.7% (inactive) | -1.39% (inactive) | 65.1 | 63.7 | -6.53% (inactive) | -2.62% (inactive) |
| O=C(NCCN1CCOCC1)C1CC(=O)N(c2ccc(F)c(Cl)c2)C1 (stereo not given) | 124 | 111% (inactive) | 124% (inactive) | 100% (inactive) | 98.2% (inactive) | 3.27% (inactive) | 94.9 | 98.2 | -1.18% (inactive) | -4.03% (inactive) |
| COc1cccc(OC)c1OCCN1CCN(C(=O)c2ccco2)CC1 | 86.5 | 88.5% (inactive) | 86.5% (inactive) | 107% (inactive) | 95.8% (inactive) | 10.7% (inactive) | 85 | 95.8 | -6.85% (inactive) | -4.92% (inactive) |
| CN(C)S(=O)(=O)c1ccc(C(=O)N2CCC(c3nc4ccccc4o3)CC2)cc1 | 82 | 83% (inactive) | 82% (inactive) | 95.1% (inactive) | 83% (inactive) | 8.86% (inactive) | 74.1 | 83 | -4.67% (inactive) | -6.07% (inactive) |
| N#CC1=C(N)SC(N)=C(C#N)C1CCc1ccccc1 | 79.5 | 77.5% (inactive) | 79.5% (inactive) | 44.8% (inactive) | 23.3% (active) | -8.65% (inactive) | 31.9 | 23.3 | -2.11% (inactive) | -0.36% (inactive) |

| Compound | viability [1] [%] | Her2 level [2] | viability [3] | viability [4] | viability [5] | differential viability (reversal) ([6]; H69AR cells + 2 uM doxorubicin) | viability [6, 9] [%] | viability [6, 10] [%] | inhibition [7] | inhibition [8] |
| --- | --- | --- | --- | --- | --- | --- | --- | --- | --- | --- |
| CCN(CC)CCOC(=O)c1c(C)oc2ccc(O)cc12 | 102 | 109% (inactive) | 102% (inactive) | 89.7% (inactive) | 95% (inactive) | 3.9% (inactive) | 91.1 | 95 | -0.53% (inactive) | -6.94% (inactive) |
| COCCn1nnnc1C(c1cc2cc(OC)ccc2[nH]c1=O)N1CCC(Cc2ccccc2)CC1 (stereo not given) | 124 | 80% (inactive) | 124% (inactive) | 65.4% (inactive) | 9.35% (active) | -15.4% (inactive) | 24.8 | 9.35 | -7.87% (inactive) | -2.38% (inactive) |
| C(=N\n1cnnc1)/c1cccnc1 | 87.5 | 107% (inactive) | 87.5% (inactive) | 105% (inactive) | 98.6% (inactive) | 9.86% (inactive) | 88.8 | 98.6 | 4.34% (inactive) | 0.36% (inactive) |
| CCn1cc(C(=O)O)c(=O)c2cc(F)c(N3CCN(C(=O)Nc4ccccc4)CC3)cc21 | 108 | 92% (inactive) | 108% (inactive) | 111% (inactive) | 79.5% (inactive) | -1.55% (inactive) | 81.1 | 79.5 | -3.87% (inactive) | 0% (inactive) |
| O=C1CN=C(Nc2cccc(C(F)(F)F)c2)N1C1CCCC1 | 97 | 119% (inactive) | 97% (inactive) | 101% (inactive) | 82.5% (inactive) | -15.2% (inactive) | 97.7 | 82.5 | -3.33% (inactive) | -1.8% (inactive) |
| c1ccc(CCNc2ccc3nncn3n2)cc1 | 82 | 89.5% (inactive) | 82% (inactive) | 95.6% (inactive) | 86.5% (inactive) | 3.48% (inactive) | 83 | 86.5 | -2.53% (inactive) | 0.98% (inactive) |
| Cc1nn(-c2ccc(F)cc2)c2sc(C(=O)O)cc12 | 99 | 103% (inactive) | 99% (inactive) | 72.9% (inactive) | 89.8% (inactive) | 5.49% (inactive) | 84.3 | 89.8 | 0% (inactive) | 1.64% (inactive) |
| COC(=O)C(CC(C)C)NC(=O)CSc1nc(-c2ccccc2)c(C#N)c(=O)[nH]1 (stereo not given) | 110 | 90% (inactive) | 110% (inactive) | 107% (inactive) | 108% (inactive) | 7.26% (inactive) | 100 | 108 | -3.12% (inactive) | 4.1% (inactive) |
| Cc1c(C(=O)Nc2cnccn2)oc2ccccc12 | 110 | 72% (inactive) | 110% (inactive) | 58.6% (inactive) | 37.4% (active) | -35.3% (inactive) | 72.7 | 37.4 | -5.6% (inactive) | 3.49% (inactive) |
| COC(=O)c1ccccc1NC(=O)c1cc(-c2ccc(OC)c(OC)c2)on1 | 99 | 90.5% (inactive) | 99% (inactive) | 114% (inactive) | 77.8% (inactive) | 5.72% (inactive) | 72 | 77.8 | -7.57% (inactive) | -8% (inactive) |
| CCOC(=O)CNC(=O)CSc1ncnc2c1cnn2-c1ccccc1 | 87.5 | 94% (inactive) | 87.5% (inactive) | 97.4% (inactive) | 102% (inactive) | 6.58% (inactive) | 95.1 | 102 | -4% (inactive) | -2.26% (inactive) |
| CC(c1ccccc1)N1C(=O)c2ccc(C(=O)NCc3ccco3)cc2C1=O (stereo not given) | 104 | 84% (inactive) | 104% (inactive) | 93.6% (inactive) | 95.7% (inactive) | 5.55% (inactive) | 90.1 | 95.7 | -3.16% (inactive) | -4.92% (inactive) |
| O=C(c1ccc(-c2ccccc2)cc1)N1CCN(c2ncccn2)CC1 | 91 | 96.5% (inactive) | 91% (inactive) | 94.6% (inactive) | 103% (inactive) | 12.7% (inactive) | 90.5 | 103 | -9.32% (inactive) | 6.39% (inactive) |
| COC(=O)c1ccc(CSc2nc3c(cnn3-c3ccc(F)cc3)c(=O)[nH]2)o1 | 99 | 101% (inactive) | 99% (inactive) | 65.3% (inactive) | 92.5% (inactive) | -4.38% (inactive) | 96.9 | 92.5 | -2.19% (inactive) | -1.9% (inactive) |
| O=C(c1ccc(COc2c(F)c(F)c(F)c(F)c2F)o1)N1CCOCC1 | 111 | 98.5% (inactive) | 111% (inactive) | 100% (inactive) | 88% (inactive) | 7.68% (inactive) | 80.3 | 88 | -5.81% (inactive) | 6.98% (inactive) |
